Data published in ChEMBL document CHEMBL1133016, “Opiate aromatic pharmacophore structure-activity relationships in CTAP analogues determined by topographical bias, two-dimensional NMR, and biological activity assays” (J Med Chem, 2000).
Bridge positions count the residues as written; N and C are the ends. Square brackets hold non-standard residues; d marks the D form. Peptide text beside a SMILES is read from it. dTic = O=C(O)[C@H]1Cc2ccccc2CN1; Pen = CC(C)(S)[C@H](N)C(=O)O

Tests used:
Cavia porcellus [1] = species on record: Cavia porcellus; experiment: Evaluated for antagonist activity as the rightward fold shift of dose response curve of the known agonist PL-017 in Guinea pig ileum (GPI) at 1 uM concentration of compound; assay type: functional
In short: (§1)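 Longitudinal muscle-myenteric plexus strips from nonterminal ileum of male Hartley guinea pigs (250-500 g). Held in Krebs-bicarbonate at 37 °C under 95% O₂/5% CO₂, 1 g resting tension after 15 min unloaded equilibration. Stimulated transmurally at 0.1 Hz, 0.4 ms pulses, supramaximal voltage. Agonist twitch effect read after 3 min incubation; antagonist added 2 min before agonist. Mean ± SEM.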

Cavia porcellus [2] = species on record: Cavia porcellus; experiment: Evaluated for agonist activity as percent inhibition in electrically evoked twitch height in Guinea pig ileum (GPI) at 1 uM concentration of compound; assay type: functional; in short: as §1
Mus musculus = species on record: Mus musculus; experiment: Evaluated for agonist activity as percent inhibition in electrically evoked twitch height in mouse vas deferens (MVD) at 1 uM concentration of compound; assay type: functional
In short: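 Vasa deferentia from male ICR mice (25-40 g), held in magnesium-free Krebs at 37 °C under 95% O₂/5% CO₂. Hung 15 min without tension, then under 0.5 g resting tension. Stimulated transmurally at 0.1 Hz, 2 ms pulses, supramaximal voltage. Twitch inhibition read 3 min after agonist, expressed relative to the pre-dose twitch height. Mean ± SEM.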

Mu-type opioid receptor = Mu-type opioid receptor (Rattus norvegicus, UniProt P33535); experiment: Binding affinity for rat brain Opioid receptor mu 1
Mu-type opioid receptor, sequence (P33535 whole entry): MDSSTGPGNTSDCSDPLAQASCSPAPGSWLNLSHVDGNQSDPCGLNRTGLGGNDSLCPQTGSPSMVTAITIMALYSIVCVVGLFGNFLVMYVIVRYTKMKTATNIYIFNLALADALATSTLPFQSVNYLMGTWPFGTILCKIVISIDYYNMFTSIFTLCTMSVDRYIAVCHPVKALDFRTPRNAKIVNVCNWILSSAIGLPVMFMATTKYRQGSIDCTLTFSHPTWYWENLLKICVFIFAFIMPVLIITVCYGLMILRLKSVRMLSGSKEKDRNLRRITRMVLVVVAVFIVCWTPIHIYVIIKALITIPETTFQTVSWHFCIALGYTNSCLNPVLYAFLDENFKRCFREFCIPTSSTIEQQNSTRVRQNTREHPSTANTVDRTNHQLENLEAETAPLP
In short: (§2)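 Whole-brain membranes from adult Sprague-Dawley rats (250-300 g), homogenized at 0 °C in 50 mM Tris-HCl pH 7.4, centrifuged at 48 000g, and preincubated at 25 °C to strip endogenous ligand. Competition run for 3 h at 25 °C in Tris-HCl with BSA, bestatin, bacitracin, captopril and PMSF. Radioligand was [3H][4′-Cl-Phe4]DPDPE 0.75 nM for δ or [3H]DAMGO 1.0 nM for μ, with ≥10 analogue concentrations. Nonspecific binding defined with 10 µM naltrexone; each analogue tested ≥3 times.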

[3] = molecular target: Delta-type opioid receptor (Rattus norvegicus, UniProt P33533); experiment: Binding affinity for rat brain Opioid receptor delta 1; in short: as §2
Delta-type opioid receptor, sequence (P33533 whole entry): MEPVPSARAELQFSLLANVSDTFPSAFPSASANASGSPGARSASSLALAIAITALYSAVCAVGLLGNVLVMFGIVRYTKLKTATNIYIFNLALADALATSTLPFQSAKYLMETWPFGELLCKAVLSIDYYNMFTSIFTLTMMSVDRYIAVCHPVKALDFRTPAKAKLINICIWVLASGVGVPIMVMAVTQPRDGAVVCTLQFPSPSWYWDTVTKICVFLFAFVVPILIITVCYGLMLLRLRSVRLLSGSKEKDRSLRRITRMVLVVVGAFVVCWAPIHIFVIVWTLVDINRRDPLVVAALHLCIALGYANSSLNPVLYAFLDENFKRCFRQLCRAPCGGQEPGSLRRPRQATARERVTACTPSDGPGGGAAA

Cavia porcellus [4] = species on record: Cavia porcellus; experiment: Evaluated for antagonist activity as the rightward fold shift of dose response curve of the known agonist PL-017 in Guinea pig ileum (GPI). 1-fold indicates no change in the dose response curve; assay type: functional; in short: as §1

| Compound | PL-017 shift (Cavia porcellus [1]) | inhibition at 1 µM (Cavia porcellus [2]) | inhibition at 1 µM (Mus musculus) | IC50 (Mu-type opioid receptor) | IC50 [3] | PL-017 shift (Cavia porcellus [4]) |
| --- | --- | --- | --- | --- | --- | --- |
| C[C@@H](O)[C@H](NC(=O)[C@H]1NC(=O)[C@H]([C@@H](C)O)NC(=O)[C@H](CCCNC(=N)N)NC(=O)[C@@H](Cc2c[nH]c3ccccc23)NC(=O)[C@H](Cc2ccc(O)cc2)NC(=O)[C@@H](NC(=O)[C@H](N)Cc2ccccc2)CSSC1(C)C)C(N)=O | 55 | 4% | 17% | – | – | – |
| C[C@@H](O)[C@H](NC(=O)[C@H]1NC(=O)[C@H]([C@@H](C)O)NC(=O)[C@H](CCCN=C(N)N)NC(=O)[C@@H](Cc2c[nH]c3ccccc23)NC(=O)[C@H](Cc2ccc(O)cc2)NC(=O)[C@@H](NC(=O)[C@H](N)[C@@H](C)c2ccccc2)CSSC1(C)C)C(N)=O [listing 1 of 2 here] | – | – | – | 21 nM | 1320 nM | – |
| C[C@@H](O)[C@H](NC(=O)[C@H]1NC(=O)[C@H]([C@@H](C)O)NC(=O)[C@H](CCCN=C(N)N)NC(=O)[C@@H](Cc2c[nH]c3ccccc23)NC(=O)[C@H](Cc2ccc(O)cc2)NC(=O)[C@@H](NC(=O)[C@H](N)[C@@H](C)c2ccccc2)CSSC1(C)C)C(N)=O [listing 2 of 2 here] | 15 | 0% | 8% | – | – | – |
| C[C@H](c1ccccc1)[C@@H](N)C(=O)N[C@H]1CSSC(C)(C)[C@@H](C(=O)N[C@H](C(N)=O)[C@@H](C)O)NC(=O)[C@H]([C@@H](C)O)NC(=O)[C@H](CCCN=C(N)N)NC(=O)[C@@H](Cc2c[nH]c3ccccc23)NC(=O)[C@H](Cc2ccc(O)cc2)NC1=O [listing 1 of 2 here] | – | – | – | 20 nM | 1190 nM | – |
| C[C@H](c1ccccc1)[C@@H](N)C(=O)N[C@H]1CSSC(C)(C)[C@@H](C(=O)N[C@H](C(N)=O)[C@@H](C)O)NC(=O)[C@H]([C@@H](C)O)NC(=O)[C@H](CCCN=C(N)N)NC(=O)[C@@H](Cc2c[nH]c3ccccc23)NC(=O)[C@H](Cc2ccc(O)cc2)NC1=O [listing 2 of 2 here] | 19 | 0% | 34% | – | – | – |
| C[C@H](c1c[nH]c2ccccc12)[C@H](N)C(=O)N[C@H]1CSSC(C)(C)[C@@H](C(=O)N[C@H](C(N)=O)[C@@H](C)O)NC(=O)[C@H]([C@@H](C)O)NC(=O)[C@H](CCCNC(=N)N)NC(=O)[C@@H](Cc2c[nH]c3ccccc23)NC(=O)[C@H](Cc2ccc(O)cc2)NC1=O | – | – | – | 3400 nM | 7460 nM | – |
| C[C@H](c1c[nH]c2ccccc12)[C@H](N)C(=O)N[C@H]1CSSC(C)(C)[C@@H](C(=O)N[C@H](C(N)=O)[C@@H](C)O)NC(=O)[C@H]([C@@H](C)O)NC(=O)[C@H](CCCN=C(N)N)NC(=O)[C@@H](Cc2c[nH]c3ccccc23)NC(=O)[C@H](Cc2ccc(O)cc2)NC1=O | 1 | 0% | 0% | – | – | – |
| C[C@@H](O)[C@H](NC(=O)[C@H]1NC(=O)[C@H]([C@@H](C)O)NC(=O)[C@H](CCCN=C(N)N)NC(=O)[C@@H](Cc2c[nH]c3ccccc23)NC(=O)[C@H](Cc2ccc(O)cc2)NC(=O)[C@@H](NC(=O)[C@H](N)Cc2c[nH]c3ccccc23)CSSC1(C)C)C(N)=O [listing 1 of 2 here] | – | – | – | 1.39 nM | 3530 nM | – |
| C[C@@H](O)[C@H](NC(=O)[C@H]1NC(=O)[C@H]([C@@H](C)O)NC(=O)[C@H](CCCN=C(N)N)NC(=O)[C@@H](Cc2c[nH]c3ccccc23)NC(=O)[C@H](Cc2ccc(O)cc2)NC(=O)[C@@H](NC(=O)[C@H](N)Cc2c[nH]c3ccccc23)CSSC1(C)C)C(N)=O [listing 2 of 2 here] | 1 | 43% | 13.6% | – | – | – |
| C[C@@H](O)[C@H](NC(=O)[C@H]1NC(=O)[C@H]([C@@H](C)O)NC(=O)[C@H](CCCNC(=N)N)NC(=O)[C@@H](Cc2c[nH]c3ccccc23)NC(=O)[C@H](Cc2ccc(O)cc2)NC(=O)[C@@H](NC(=O)[C@@H](N)[C@@H](C)c2ccccc2)CSSC1(C)C)C(N)=O | – | – | – | 1500 nM | > 15000 nM | – |
| C[C@@H](O)[C@H](NC(=O)[C@H]1NC(=O)[C@H]([C@@H](C)O)NC(=O)[C@H](CCCN=C(N)N)NC(=O)[C@@H](Cc2c[nH]c3ccccc23)NC(=O)[C@H](Cc2ccc(O)cc2)NC(=O)[C@@H](NC(=O)[C@@H](N)[C@@H](C)c2ccccc2)CSSC1(C)C)C(N)=O | 1 | 0% | 35% | – | – | – |
| C[C@@H](O)[C@H](NC(=O)[C@H]1NC(=O)[C@H]([C@@H](C)O)NC(=O)[C@H](CCCN=C(N)N)NC(=O)[C@@H](Cc2c[nH]c3ccccc23)NC(=O)[C@H](Cc2ccc(O)cc2)NC(=O)[C@@H](NC(=O)[C@H]2Cc3c([nH]c4ccccc34)CN2)CSSC1(C)C)C(N)=O [listing 1 of 2 here] | – | – | – | 173 nM | 211 nM | – |
| C[C@@H](O)[C@H](NC(=O)[C@H]1NC(=O)[C@H]([C@@H](C)O)NC(=O)[C@H](CCCN=C(N)N)NC(=O)[C@@H](Cc2c[nH]c3ccccc23)NC(=O)[C@H](Cc2ccc(O)cc2)NC(=O)[C@@H](NC(=O)[C@H]2Cc3c([nH]c4ccccc34)CN2)CSSC1(C)C)C(N)=O [listing 2 of 2 here] | 1.2 | 18% | – | – | – | – |
| C[C@H](c1ccccc1)[C@H](N)C(=O)N[C@H]1CSSC(C)(C)[C@@H](C(=O)N[C@H](C(N)=O)[C@@H](C)O)NC(=O)[C@H]([C@@H](C)O)NC(=O)[C@H](CCCN=C(N)N)NC(=O)[C@@H](Cc2c[nH]c3ccccc23)NC(=O)[C@H](Cc2ccc(O)cc2)NC1=O [listing 1 of 2 here] | – | – | – | 5420 nM | 13200 nM | – |
| C[C@H](c1ccccc1)[C@H](N)C(=O)N[C@H]1CSSC(C)(C)[C@@H](C(=O)N[C@H](C(N)=O)[C@@H](C)O)NC(=O)[C@H]([C@@H](C)O)NC(=O)[C@H](CCCN=C(N)N)NC(=O)[C@@H](Cc2c[nH]c3ccccc23)NC(=O)[C@H](Cc2ccc(O)cc2)NC1=O [listing 2 of 2 here] | – | 13% | 0% | – | – | 1 |
| C[C@@H](O)[C@H](NC(=O)[C@H]1NC(=O)[C@H]([C@@H](C)O)NC(=O)[C@H](CCCNC(=N)N)NC(=O)[C@@H](Cc2c[nH]c3ccccc23)NC(=O)[C@H](Cc2ccc(O)cc2)NC(=O)[C@@H](NC(=O)[C@H](N)[C@@H](C)c2c[nH]c3ccccc23)CSSC1(C)C)C(N)=O | – | – | – | 12.1 nM | 7480 nM | – |
| C[C@@H](O)[C@H](NC(=O)[C@H]1NC(=O)[C@H]([C@@H](C)O)NC(=O)[C@H](CCCN=C(N)N)NC(=O)[C@@H](Cc2c[nH]c3ccccc23)NC(=O)[C@H](Cc2ccc(O)cc2)NC(=O)[C@@H](NC(=O)[C@H](N)[C@@H](C)c2c[nH]c3ccccc23)CSSC1(C)C)C(N)=O | 68 | 0% | 0% | – | – | – |
| C[C@H](c1c[nH]c2ccccc12)[C@@H](N)C(=O)N[C@H]1CSSC(C)(C)[C@@H](C(=O)N[C@H](C(N)=O)[C@@H](C)O)NC(=O)[C@H]([C@@H](C)O)NC(=O)[C@H](CCCNC(=N)N)NC(=O)[C@@H](Cc2c[nH]c3ccccc23)NC(=O)[C@H](Cc2ccc(O)cc2)NC1=O | – | – | – | 18.7 nM | 3640 nM | – |
| C[C@H](c1c[nH]c2ccccc12)[C@@H](N)C(=O)N[C@H]1CSSC(C)(C)[C@@H](C(=O)N[C@H](C(N)=O)[C@@H](C)O)NC(=O)[C@H]([C@@H](C)O)NC(=O)[C@H](CCCN=C(N)N)NC(=O)[C@@H](Cc2c[nH]c3ccccc23)NC(=O)[C@H](Cc2ccc(O)cc2)NC1=O | 39 | 0% | 3.7% | – | – | – |
| C[C@@H](O)[C@H](NC(=O)[C@H]1NC(=O)[C@H]([C@@H](C)O)NC(=O)[C@H](CCCNC(=N)N)NC(=O)[C@@H](Cc2c[nH]c3ccccc23)NC(=O)[C@H](Cc2ccc(O)cc2)NC(=O)[C@@H](NC(=O)[C@@H](N)[C@@H](C)c2c[nH]c3ccccc23)CSSC1(C)C)C(N)=O | – | – | – | 1360 nM | 9180 nM | – |
| C[C@@H](O)[C@H](NC(=O)[C@H]1NC(=O)[C@H]([C@@H](C)O)NC(=O)[C@H](CCCN=C(N)N)NC(=O)[C@@H](Cc2c[nH]c3ccccc23)NC(=O)[C@H](Cc2ccc(O)cc2)NC(=O)[C@@H](NC(=O)[C@@H](N)[C@@H](C)c2c[nH]c3ccccc23)CSSC1(C)C)C(N)=O | 2.6 | 0% | 0% | – | – | – |
| C[C@@H](O)[C@H](NC(=O)[C@H]1NC(=O)[C@H]([C@@H](C)O)NC(=O)[C@H](CCCN=C(N)N)NC(=O)[C@@H](Cc2c[nH]c3ccccc23)NC(=O)[C@H](Cc2ccc(O)cc2)NC(=O)[C@@H](NC(=O)[C@H]2Cc3ccccc3CN2)CSSC1(C)C)C(N)=O (H-[dTic]CY[dW]RT[Pen]T-NH2; disulfide 2-7) | 60 | 1% | 10% | – | – | – |
